The values that follow come from ChEMBL document CHEMBL1129996, “1-Aryl-3,5-dihydro-4H-2,3-benzodiazepin-4-ones: novel AMPA receptor antagonists” (J Med Chem, 1997).

Data set [1] concerns Mus musculus. Description: Anticonvulsant activity against tonic phase of the audiogenic seizures in DBA / 2 mice 30 min after ip administration at a dose range 10-100 uM/kg. The data set is classed as functional. The conditions noted are these: 0.5 h. In a few lines: (§1)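 Groups of 10 DBA/2 mice of either sex; drug ip (0.1 mL/10 g) as fresh solution in 50% DMSO/50% saline, 30 min before auditory stimulation (12-16 kHz, 109 dB, 60 s or until tonic extension) under perspex dome after 60 s habituation. Latency and incidence of wild running, clonic and tonic phases scored; ED50 (95% confidence limits) by Litchfield-Wilcoxon.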

Data set [2] is described as follows: Relative lipophilicity of compound. The data set is classed as physicochemical. The settings on record: reversed-phase TLC, acetone/water 2:1. In a few lines: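 Reversed-phase TLC type lipophilicity: plates dried 105 °C 1 h, mobile phase acetone:water 2:1, 1 µL of 3 mg/mL CHCl3 solution spotted; five runs with varied positions, mean Rf converted as Rm = log[(1/Rf) - 1].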

Data set [3] concerns Mus musculus. Description: Anticonvulsant activity against clonic phase of the audiogenic seizures in DBA / 2 mice 30 min after ip administration at a dose range 10-100 uM/kg. The format is functional. The settings on record: 0.5 h. In a few lines:
as §1

Data set [4] in a line: Motor toxicity in 50% of mice on locomotion assessed by Rotarod test following 30 min ip administration. The format is organism-based. The settings on record: mouse, in vivo. In a few lines:
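Male Swiss mice (20-26 g, 48-54 days), groups of 10, trained on rotarod (3 cm, 8 rpm); tested 30 min after ip dosing. Impairment = failure to stay on for 2 min; TD50 (95% confidence limits) by Litchfield-Wilcoxon.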
In general terms: Falling from the rotarod earlier than controls is read as motor impairment.

For data set [5], the system named is Mus musculus. Description: Anticonvulsant activity against tonic phase of the audiogenic seizures in DBA / 2 mice 30 min after ip administration at a dose range 33-200 uM/kg. The data set is classed as functional. The conditions noted are these: 0.5 h. In a few lines: as §1
The test system of data set [6] is Mus musculus. Description: Pentylenetetrazole-induced seizures in Swiss mice after 45 min pretreatment at a dose range 33-200 uM/kg. The data set is classed as functional.
Data set [7] deals with Mus musculus. Description: Anticonvulsant activity against the maximal electroshock in Swiss mice after 45 minutes pretreatment at a dose range 33-200 uM/kg. The format is functional. The method, boiled down:
(§2)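 Swiss mice dosed ip in 50% DMSO/50% saline 45 min before ear-clip electroshock (50 mA, 20 ms pulses, 35 Hz, 400 ms). Protection = abolition of tonic hindlimb extension. Usually 4-5 doses with 8-10 mice each; ED50 (95% confidence limits) by Litchfield-Wilcoxon.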

Data set [8] concerns Mus musculus. As to the kind of experiment: Anticonvulsant activity against clonic phase of the audiogenic seizures in DBA / 2 mice 30 min after ip administration at a dose range 33-200 uM/kg. The conditions noted are these: 0.5 h. The format is functional. In a few lines: as §1
The nature of data set [9]: Therapeutic index it is the ratio between TD50 and ED50 (from the clonic phase of the audiogenic seizures). The conditions noted are these: read-out: TI. The method, boiled down: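 Therapeutic index computed as rotarod TD50 divided by ED50 for the clonic phase of audiogenic seizures in DBA/2 mice.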
Data set [10] has as its system Mus musculus. Description: Anticonvulsant activity against tonic phase of the audiogenic seizures in DBA / 2 mice 30 min after ip administration at a dose range 33-66 uM/kg. The conditions noted are these: 0.5 h. The data set is classed as functional. In a few lines:
as §1

Data set [11] concerns Mus musculus. As to the kind of experiment: Anticonvulsant activity against clonic phase of the audiogenic seizures in DBA / 2 mice 30 min after ip administration at a dose range 33-66 uM/kg. The conditions noted are these: 0.5 h. The format is functional. In a few lines:
as §1

For data set [12], the species on record is Mus musculus. As to the kind of experiment: Audiogenic seizures after concomitant treatment with Flumazenil (24.72 uM) in DBA / 2 mice clonic phase. The format is functional.
Data set [13] relates to Mus musculus. As to the kind of experiment: Audiogenic seizures after pretreatment with Aniracetam in DBA / 2 mice clonic phase at a dose range of 10-200 uM/kg. The format is functional. In a few lines:
(§3)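 DBA/2 mice pretreated with aniracetam 50 nmol icv 60 min before auditory testing, with ip 2,3-benzodiazepine; audiogenic clonic and tonic phases scored; ED50 by Litchfield-Wilcoxon.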

Data set [14] is filed under the species Mus musculus. As to the kind of experiment: Audiogenic seizures after concomitant treatment with Flumazenil (24.72 uM) in DBA / 2 mice tonic phase. The format is functional.
The species entered for data set [15] is Mus musculus. Description: Audiogenic seizures after concomitant treatment with Flumazenil (8.24 uM) in DBA / 2 mice clonic phase. The format is functional.
Data set [16] is filed under the species Mus musculus. Description: Pentylenetetrazole-induced seizures in Swiss mice after 45 min pretreatment at a dose range 10-150 uM / kg (95% confidence limits). The data set is classed as functional.
In data set [17] the test system is Mus musculus. As to the kind of experiment: Anticonvulsant activity against the tonic seizures induced by icv injection of AMPA in DBA / 2 mice at a dose range of 10-200 uM/kg. The format is functional. The settings on record: central.
The subject of data set [18] is Mus musculus. As to the kind of experiment: Anticonvulsant activity against the maximal electroshock in Swiss mice after 45 minutes pretreatment at a dose range uM/kg. The format is functional. In a few lines: as §2
In general terms: In the maximal electroshock model the usual endpoint is tonic extension of the hind limbs.

For data set [19], the system named is Mus musculus. Description: Audiogenic seizures after pretreatment with Aniracetam in DBA / 2 mice tonic phase at a dose range of 10-200 uM/kg. The format is functional. The method, boiled down: as §3
Data set [20] concerns Mus musculus. Description: Anticonvulsant activity against the clonic seizures induced by icv injection of AMPA in DBA / 2 mice at a dose range of 10-200 uM / kg (95% confidence limits). The data set is classed as functional. The settings on record: central.
For data set [21], the species on record is Mus musculus. As to the kind of experiment: Audiogenic seizures after concomitant treatment with Flumazenil (8.24 uM) in DBA / 2 mice tonic phase. The format is functional.
Data set [22] concerns Mus musculus. Description: Anticonvulsant activity against clonic phase of the audiogenic seizures in DBA / 2 mice 30 min after ip administration at a dose range 10-120 uM/kg. The data set is classed as functional. The conditions noted are these: 0.5 h. The method, boiled down: as §1
The test system of data set [23] is Mus musculus. As to the kind of experiment: Anticonvulsant activity against tonic phase of the audiogenic seizures in DBA / 2 mice 30 min after ip administration at a dose range 10-120 uM/kg. The data set is classed as functional. The conditions noted are these: 0.5 h. The method, boiled down:
as §1

For data set [24], the system named is Mus musculus. As to the kind of experiment: Audiogenic seizures after pretreatment with Aniracetam in DBA / 2 mice tonic phase at a dose range of 33-300 uM/kg. The format is functional. In a few lines: as §3
The subject of data set [25] is Mus musculus. Description: Pentylenetetrazole-induced seizures in Swiss mice after 45 min pretreatment at a dose range 10-150 uM/kg. The format is functional.
Data set [26] has as its system Mus musculus. Description: Anticonvulsant activity against the clonic seizures induced by icv injection of AMPA in DBA / 2 mice at a dose range of 10-200 uM/kg. The data set is classed as functional. The conditions noted are these: central.
The test system of data set [27] is Mus musculus. As to the kind of experiment: Anticonvulsant activity against the maximal electroshock in Swiss mice after 45 minutes pretreatment at a dose range 10-150 uM/kg. The format is functional. In a few lines: as §2
Data set [28] has as its system Mus musculus. As to the kind of experiment: Audiogenic seizures after pretreatment with Aniracetam in DBA / 2 mice clonic phase at a dose range of 33-300 uM/kg. The format is functional. The method, boiled down:
as §3

Data set [29] has as its system Mus musculus. As to the kind of experiment: Anticonvulsant activity against clonic phase of the audiogenic seizures in DBA / 2 mice 30 min after ip administration at a dose range 33-133 uM/kg. The conditions noted are these: 0.5 h. The format is functional. In a few lines: as §1
For data set [30], the system named is Mus musculus. Description: Anticonvulsant activity against tonic phase of the audiogenic seizures in DBA / 2 mice 30 min after ip administration at a dose range 33-133 uM/kg. The data set is classed as functional. The conditions noted are these: 0.5 h. In a few lines: as §1

“And” between values parts separate entries of the source, which are not always exact repeats. Identical values can stand only once.

In general, ED50 refers to the dose that gives a 50% effect, or the effect in half of the subjects. On to `COc1cc2c(cc1OC)C(c1ccc(Br)cc1)=NN(C)C(=O)C2`, for which the ED50 in [1] was 38 µmol/kg and 14.8 mg/kg; in data set [3], 63 µmol/kg and 24.5 mg/kg. In data set [2], the Rm was determined as 0.288.

One may read the TD50 as the 50% point of the dose-response relation for the toxic effect studied. Take `COc1cc2c(cc1OC)C(c1ccc(Cl)cc1)=NNC(=O)C2`: the TD50 at 0.5 h in data set [4] stood at 240 µmol/kg. For the same compound, in data set [2], the Rm is listed as 0.017. The ED50 is 75.3 µmol/kg and 24.8 mg/kg in [5]; 145 µmol/kg in data set [6]; 115 µmol/kg in data set [7]; 102 µmol/kg and 33.7 mg/kg in [8]. Also, the therapeutic index (TD50/ED50) in data set [9] amounted to 2.3.

`COc1cc2c(cc1OC)C(c1ccccc1)=NN(C(C)=O)C(=O)C2` displayed a TD50 at 0.5 h in data set [4] of 181 µmol/kg. Besides, the ED50 is 72.1 µmol/kg and 24.4 mg/kg in data set [1]; 101 µmol/kg and 33.3 mg/kg in data set [3]. In data set [2], this compound gave a Rm of -0.052. Moreover, in [9], the therapeutic index (TD50/ED50) amounted to 1.8.

For `COc1cc2c(cc1OC)C(c1ccc(Cl)cc1)=NN(C)C(=O)C2`, in data set [2], the Rm amounted to 0.25. The ED50 in data set [10] was 38.6 µmol/kg and 13.3 mg/kg; in [11], 41.2 µmol/kg and 14.2 mg/kg.

Consider `COc1cc2c(cc1OC)C(c1ccc(N)cc1)=NN(C)C(=O)C2`, for which the TD50 at 0.5 h in data set [4] was determined as 159 µmol/kg. The ED50 is 45.9 µmol/kg in data set [12]; 43.7 µmol/kg and 14.2 mg/kg in data set [1]; 141 µmol/kg in data set [13]; 32.2 µmol/kg in [14]; 51.2 µmol/kg in [15]; 70.8 µmol/kg in [16]. Further, the ED50 in [17] was 62.4 µmol/kg; in data set [18], 57.2 µmol/kg; in [3], 50.2 µmol/kg and 16.3 mg/kg; in [19], 112 µmol/kg; in data set [20], 72.1 µmol/kg; in [21], 38.5 µmol/kg. The same compound showed a Rm in data set [2] of -0.374. In data set [9], the therapeutic index (TD50/ED50) came out at 3.2.

As to `COc1cc2c(cc1OC)C(c1cccc([N+](=O)[O-])c1)=NN(C)C(=O)C2`, the Rm in data set [2] came to 0.052. In addition, the ED50 in data set [22] was > 120 µmol/kg and > 44 mg/kg; in data set [23], > 120 µmol/kg and > 44 mg/kg.

As for `COc1cc2c(cc1OC)C(c1ccc(N(C(C)=O)C(C)=O)cc1)=NN(C(C)=O)C(=O)C2`, the ED50 in data set [1] is 43.9 µmol/kg and 19.2 mg/kg; in data set [3] it was 56.8 µmol/kg and 24.8 mg/kg. The same compound returned a Rm in [2] of -0.673.

Compound `COc1cc2c(cc1OC)C(c1ccccc1)=NN(C)C(=O)C2` had a TD50 at 0.5 h in data set [4] of 154 µmol/kg. Also, the ED50 is 197 µmol/kg in data set [24]; 89.9 µmol/kg in [25]; 26.7 µmol/kg and 8.28 mg/kg in data set [1]; 76.1 µmol/kg in [26]; 69.6 µmol/kg in [17]; 42.7 µmol/kg in [27]. Moreover, the ED50 in data set [3] was 37.8 µmol/kg and 11.7 mg/kg; in [28] it was 259 µmol/kg. The compound further yielded a Rm in data set [2] of 0. The therapeutic index (TD50/ED50) in [9] amounted to 4.1.

`COc1ccc2c(c1)CC(=O)N(C)N=C2c1ccccc1`: the Rm in data set [2] stood at 0.189. The ED50 in data set [29] is 117 µmol/kg and 32.8 mg/kg; in [30] it was 99.1 µmol/kg and 27.8 mg/kg.
